Screening data: PubChem BioAssay, several laboratories
Only some compounds are listed: those with a hit (about 1.5% of all), similar ones and a draw of the others.
CSN deneddyl inh: inhibitors of human CSN-mediated cullin deneddylation; inhibition, % at 12.5 µM; Purified CSN, SCF-Nedd8-OG deneddylation, fluorescence polarization; Q92905; 360,000 tested, 0.38% active;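 active means pattern-corrected inhibition above about 35%, with an unprinted fluorescence ratio check between 0.5 and 1.5, limit read from the data, passing the limit was not always enough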;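 further: 0% = enzyme with substrate and 100% = substrate without enzyme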
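test system = HEK293T-derived human Csn5 enzyme | amount = 0.24 nM Csn5 enzyme, final concentration | medium = Tris/NaCl/DTT buffer, pH 7.5 | schedule = 90 min reaction at room temperature | signal = FP | evaluation = inhibition of Csn5 cleavage, % | compound dosing = single dose of 12.5 µM compound with 0.25% DMSO | probe or stimulus = 10 nM SCFSkp2-Nedd8OG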
Rpn11 block: blocks the human proteasome subunit Rpn11. O00487. human 26S proteasome, Ub4-pepOG fluorescence polarization; 20S core pre-blocked with epoxomicin. calls only at 20 µM. 360,000 tested, 0.59% active. AID 588493;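 active means inhibition at 20 µM, scaled to each plate's controls, above about 33%, limit read from the data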
TPT1 inhibitor: blocks Candida albicans tRNA 2'-phosphotransferase | recombinant caTPT1, FP RNA substrate dephosphorylation | inhibition, % at 5 µM | 300,000 tested, 0.81% active | AID 1962;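 active means inhibition above the mean of all tested compounds plus 3 SD, set per screening campaign, cut at about 24% in these data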;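 further: plate controls were DMSO alone for no effect and ferristatin control at 100 nM for full effect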
HNF4A DNA FP: change in binding of human HNF4 alpha to DNA; P41235; HNF4a-FITC DNA binding, fluorescence polarization, 1 h; activity change, % at 10 µM; 360,000 tested, 0.3% active; AID 1224865; in the data active means activity change above about 30%, passing the limit was not always enough
Target sequence (P41235 whole entry, looked up): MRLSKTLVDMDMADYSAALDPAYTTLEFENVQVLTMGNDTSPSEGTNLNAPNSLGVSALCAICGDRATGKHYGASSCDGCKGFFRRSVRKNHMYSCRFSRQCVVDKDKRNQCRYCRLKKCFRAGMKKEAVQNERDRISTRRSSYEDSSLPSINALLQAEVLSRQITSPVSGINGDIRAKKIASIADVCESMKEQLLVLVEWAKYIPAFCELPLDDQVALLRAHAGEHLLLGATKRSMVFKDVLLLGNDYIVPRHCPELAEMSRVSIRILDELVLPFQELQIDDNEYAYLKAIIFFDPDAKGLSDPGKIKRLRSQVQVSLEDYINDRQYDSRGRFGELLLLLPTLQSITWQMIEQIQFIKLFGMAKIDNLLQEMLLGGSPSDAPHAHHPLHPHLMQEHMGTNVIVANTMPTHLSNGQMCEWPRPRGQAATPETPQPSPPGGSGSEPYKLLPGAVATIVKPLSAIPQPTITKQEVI
caTPT1 confirm: TPT1 (C. albicans) inhibition, confirmation; shares compounds with TPT1 inhibitor; recombinant caTPT1, fluorescence polarization, RNase T1 coupled; inhibition, % at 5 µM; 2,400 tested, 74% active; AID 2149;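 active means inhibition above the primary screen limit, the mean inhibition of all tested compounds plus 3 SD, cut at about 25% in these data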
RNase T1 inh: blocks Aspergillus oryzae RNase T1, a TPT1 counter-screen; shares compounds with TPT1 inhibitor; RNase T1 cleavage, fluorescence polarization, 1536-well; inhibition, % at 5 µM; 2,400 tested, 83% active; AID 2153;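 active means inhibition above the solvent-only control well mean plus 3 SD, limit set per screening run, cut at about 23% in these data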;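 further: plate controls were DMSO wells with enzyme for no effect and wells without RNase T1 for full effect; inhibitors block cleavage so intact labeled substrate keeps polarization high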
Target sequence (P00651 whole entry, looked up): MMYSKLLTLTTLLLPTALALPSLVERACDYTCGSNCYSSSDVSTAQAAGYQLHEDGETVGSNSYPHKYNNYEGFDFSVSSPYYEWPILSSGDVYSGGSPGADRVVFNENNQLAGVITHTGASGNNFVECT
* marks the source's active call; other numbers are inactive results.

`CCN1CCN(Cc2c(O)ccc3c2O/C(=C\C=C\c2ccccc2OC)C3=O)CC1` gave CSN deneddyl inh 29.2, TPT1 inhibitor 52.9*, HNF4A DNA FP 46.9*, caTPT1 confirm 63.6* and RNase T1 inh 68.4*.
For CC(=N)c1c(O)c2ccccc2oc1=O the results were CSN deneddyl inh 1.3, Rpn11 block inactive, TPT1 inhibitor 26.8*, HNF4A DNA FP -0.3, caTPT1 confirm 4.2 and RNase T1 inh 4.6.
`O=c1[nH]cnc2c1ncn2-c1ccc(N(CCO)CCO)cc1` gave CSN deneddyl inh -0.9, Rpn11 block inactive and HNF4A DNA FP -2.1.
For COc1ccc2cc(C(c3nnnn3Cc3ccccc3)N3CCCCCC3)c(=O)[nH]c2c1 (centres undefined) the results were CSN deneddyl inh 0.5, Rpn11 block inactive, TPT1 inhibitor 3.5 and HNF4A DNA FP -3.0.
`C/C(=N\Nc1nc(-c2cc(C)ccc2C)cs1)c1cc2ccccc2oc1=O` gave CSN deneddyl inh -9.1, Rpn11 block inactive, TPT1 inhibitor 3.0 and HNF4A DNA FP 3.8.
COC(=O)C(=Cc1ccc(-c2ccsc2C(=O)OC)o1)C(=O)OC was read as CSN deneddyl inh 4.3, Rpn11 block inactive, TPT1 inhibitor -0.7 and HNF4A DNA FP 1.2.
`Cc1ccc(OCCNC(=O)c2ccc(C)cc2)cc1` gave CSN deneddyl inh 1.3, Rpn11 block inactive, TPT1 inhibitor -1.5 and HNF4A DNA FP 4.5.
For O=C(/C=C/NCc1cccnc1)c1ccc(Br)cc1 the results were CSN deneddyl inh -1.5, Rpn11 block inactive, TPT1 inhibitor -0.5 and HNF4A DNA FP 6.1.
For CCN(CC)c1ccc(NC(=O)Cn2c(C(C)NC(=O)c3ccccc3)nc3ccccc32)cc1 (centres undefined) the results were CSN deneddyl inh -15.8, Rpn11 block inactive, TPT1 inhibitor 52.7*, HNF4A DNA FP 1.3, caTPT1 confirm 8.2 and RNase T1 inh 10.7.
`Cc1cccc(NC(=O)CN2C(=O)N/C(=C/c3ccc(C)s3)C2=O)c1` gave CSN deneddyl inh 23.8, TPT1 inhibitor 83.3*, HNF4A DNA FP 59.6*, caTPT1 confirm 99.9* and RNase T1 inh 107.9*.
Screening CCCN1C(=O)S/C(=C/c2ccc(N3CCOCC3)o2)C1=O returned CSN deneddyl inh 46.3, TPT1 inhibitor 179.9*, HNF4A DNA FP 217.0, caTPT1 confirm 183.4* and RNase T1 inh 165.7*.
Screening COC(=O)c1c(-c2ccc(C)cc2)csc1NC(=O)c1c(-c2ccccc2)noc1C returned TPT1 inhibitor -0.2.
Screening CC(=O)Nc1cccc(-c2cc(NC(C)=O)c3ncc(-c4ccc(C(C)=O)cc4)n3c2)c1 returned CSN deneddyl inh 2.0, Rpn11 block inactive and HNF4A DNA FP 5.7.
For CCn1cc(CNC(=O)/C=C/c2ccc([N+](=O)[O-])cc2)c(C)n1 the results were CSN deneddyl inh 5.4, Rpn11 block inactive, TPT1 inhibitor -1.5 and HNF4A DNA FP 0.0.
Screening O=C(C[n+]1cccc2ccccc21)c1ccc(NC(=O)c2ccccc2)cc1 returned CSN deneddyl inh 1.2, TPT1 inhibitor 39.5*, HNF4A DNA FP 7.6, caTPT1 confirm 28.0* and RNase T1 inh 41.1*.
NC(=O)c1cccc(CC(=O)c2ccccc2)c1 was read as CSN deneddyl inh -1.5, Rpn11 block inactive, TPT1 inhibitor 74.5*, HNF4A DNA FP 2.5, caTPT1 confirm 8.2 and RNase T1 inh 12.9.
For COc1cccc(C2=CC(c3ccc(N(C)C)cc3)n3nnnc3N2)c1 (centres undefined) the results were CSN deneddyl inh 0.9, Rpn11 block inactive, TPT1 inhibitor 28.5*, HNF4A DNA FP 5.6, caTPT1 confirm 11.4 and RNase T1 inh 16.7.
For COc1cccc(C2=CC(c3ccc(N(C)C)cc3)n3ncnc3N2)c1 (centres undefined) the results were TPT1 inhibitor 38.2*, caTPT1 confirm 33.8* and RNase T1 inh 42.9*.
Cc1cccc(-c2nn(-c3ccccc3)cc2C(=O)N2CCN(C3CCS(=O)(=O)C3)CC2)c1 (centres undefined) was read as CSN deneddyl inh -5.5, Rpn11 block inactive and HNF4A DNA FP 0.1.
For COc1cc(/C=C2\CCC/C(=C\c3ccc(O)c(OC)c3)C2=O)ccc1O the results were CSN deneddyl inh 5.4, Rpn11 block inactive, TPT1 inhibitor 10.7 and HNF4A DNA FP -3.0.
`Cc1ccc2nc(Cl)c(/C=N/Nc3ccc(C(=O)O)cc3)cc2c1` gave CSN deneddyl inh 4.9, Rpn11 block inactive, TPT1 inhibitor 29.9*, HNF4A DNA FP 0.4, caTPT1 confirm 36.1* and RNase T1 inh 47.0*.
Cn1c(CO)cnc1S(=O)(=O)Cc1ccc(Cl)cc1 was read as CSN deneddyl inh -0.5, Rpn11 block inactive, TPT1 inhibitor -3.7 and HNF4A DNA FP 2.5.
CCCCc1cc(=O)oc2cc(C)cc(OCC(=O)NCc3ccccn3)c12 was read as CSN deneddyl inh -3.7, Rpn11 block inactive, TPT1 inhibitor -2.2 and HNF4A DNA FP -1.6.
For CCOc1ccc(S(=O)(=O)N2CCC(C(=O)N3CCN(Cc4ccccc4)CC3)CC2)cc1 the results were CSN deneddyl inh 3.7, Rpn11 block inactive, TPT1 inhibitor -1.4 and HNF4A DNA FP 7.3.
Screening CNC(=O)c1c(NC(=O)c2ccc(S(=O)(=O)N3CCCC3)cc2)sc2c1CCN(C(C)C)C2 returned TPT1 inhibitor 148.0*, caTPT1 confirm 153.1* and RNase T1 inh 145.2*.
For N#C/C(=C/c1ccc(-c2ccccc2)o1)c1nc(-c2cccs2)cs1 the results were CSN deneddyl inh 62.8, TPT1 inhibitor 130.8*, HNF4A DNA FP 16.6, caTPT1 confirm 124.2* and RNase T1 inh 113.6*.
Screening CNC(=O)c1c(NC(=O)c2ccc(S(=O)(=O)N3CC(C)OC(C)C3)cc2)sc2c1CCN(C(C)C)C2 (centres undefined) returned CSN deneddyl inh 8.1, Rpn11 block inactive, TPT1 inhibitor 7.6 and HNF4A DNA FP 6.4.
For CCOC(=O)CCCCCC(=O)Nc1ccc2c(c1)CC(=O)N([C@@H](C)CO)C[C@@H](C)[C@@H](CN(C)C(=O)Nc1ccc(C(F)(F)F)cc1)O2 the results were CSN deneddyl inh -1.9, Rpn11 block inactive and HNF4A DNA FP 4.3.
`COc1ccc(-c2ccc3c(N)c(C(=O)NC(C)C)sc3n2)cc1OC` gave CSN deneddyl inh -3.4, Rpn11 block inactive, TPT1 inhibitor -0.1 and HNF4A DNA FP 1.4.
`CCOC(=O)C1C(=O)C=C(/C=C/c2ccc(N(C)C)cc2)CC1c1ccccc1` (centres undefined) gave CSN deneddyl inh 119.6, TPT1 inhibitor 89.0*, HNF4A DNA FP 118.1, caTPT1 confirm 77.0* and RNase T1 inh 79.8*.
CSc1ccccc1NC(=O)COC(=O)Cc1ccsc1 was read as CSN deneddyl inh -6.0, Rpn11 block inactive and HNF4A DNA FP 2.3.
